Series [1] concerns the target T1, Corticotropin-releasing factor receptor 1 (Homo sapiens, UniProt P34998).
T1 sequence (P34998 whole entry): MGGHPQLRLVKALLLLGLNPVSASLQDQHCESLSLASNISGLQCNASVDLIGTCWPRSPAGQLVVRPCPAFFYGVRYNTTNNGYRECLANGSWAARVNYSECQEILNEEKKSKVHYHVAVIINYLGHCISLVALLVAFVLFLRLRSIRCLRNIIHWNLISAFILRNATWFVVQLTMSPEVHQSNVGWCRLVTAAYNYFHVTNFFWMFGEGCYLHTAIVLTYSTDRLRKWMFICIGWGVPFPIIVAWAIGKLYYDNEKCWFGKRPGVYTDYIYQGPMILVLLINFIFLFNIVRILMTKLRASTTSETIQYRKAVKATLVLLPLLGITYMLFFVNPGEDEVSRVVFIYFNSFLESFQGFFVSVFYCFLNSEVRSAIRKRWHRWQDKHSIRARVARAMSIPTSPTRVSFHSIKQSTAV
In words: Binding affinity for corticotropin-releasing factor-1 expressed in […] cells. It counts as cell-based. In outline:
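Cloned human CRF1 receptor expressed in […] cells. Radiolabeled sauvagine used as ligand. Ki derived from dose–response curves over 1 nM to 10 μM. Values are the mean of three or more independent determinations.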

Series [2] is described as follows: Oral bioavailability in Rat upon oral administration. It counts as ADME, organism-based. The note with it: in vivo. Summed up: (§1)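 Male Sprague-Dawley rats given 10 mg/kg intravenously or orally. Plasma clearance, volume of distribution and terminal half-life taken from the iv arm. Plasma and brain Cmax taken after oral dosing. Oral bioavailability estimated. Brain exposure relative to plasma based on AUC (0–6 h).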

The nature of series [3]: Plasma clearance in rat was determined upon i.v. administration. It counts as ADME, organism-based. Conditions: iv. Summed up: as §1
Series [4] can be described thus: Terminal half life in rat was determined upon intravenous administration. The note with it: in vivo.
A short description of series [5]: Concentration maximum in brain of rat was determined after 1 hr upon oral administration. On the set-up: route oral. It counts as ADME, organism-based. Summed up: as §1
Series [6] is described as follows: Volume distribution in rat was determined upon intravenous administration. Conditions: in vivo.
Series [7] is described as follows: Concentration maximum in plasma of rat was determined after 1 h upon oral administration. It counts as ADME, organism-based. On the set-up: route oral. Summed up: as §1
The target of series [8] is T1, Corticotropin-releasing factor receptor 1. Put plainly: Inhibition of CRF stimulated cAMP production in CHO cells expressing CRF1 receptor. It counts as functional, cell-based.
Series [9] in a line: Terminal half life in rat was determined upon oral administration. It counts as ADME, organism-based. Conditions: in vivo.

Some results are limits rather than exact numbers.

In series [1], `CCCC(CCC)N1CCn2nc(-c3ccc(Cl)cc3Cl)c3nc(C)cc1c32` gave a Ki of 4.5 nM.
On the same count and under the same terms, then `CCCC(CCC)N1CCn2c(=O)n(-c3ccc(C(F)(F)F)cc3)c3nc(C)cc1c32`, with 17 nM; and `CCCC(CCC)N1CCn2c(=O)n(-c3ccc(Cl)cc3Cl)c3nc(C)cc1c32`, with 5.1 nM.
`CCCC(CCC)N1CCn2c(=O)n(-c3ccc(C(=O)OC)cc3)c3nc(C)cc1c32`: the affinity in series [1] corresponds to a Ki of 920 nM.
In turn, `CCCC(CCC)N1CCn2c(=O)n(-c3ccc(OC)cc3)c3nc(C)cc1c32` returned a bioavailability in series [2] of 30%. Moreover, the clearance in [3] was 53.4 mL/min/kg. The half-life in series [4] worked out at 96 min. Besides, the results for the Cmax in series [5] and in series [7] were 1180 ng/g and 356 ng/mL, respectively. In series [6], this compound yielded a Vd of 7.2 L/kg. In series [1], affinity was put at a Ki of 2 nM. In [8], this compound showed an IC50 of 71 nM.
Consider `CCC(CC)N1CCn2c(=O)n(-c3ccc(OC)cc3C)c3nc(C)cc1c32`, for which, in series [1], the Ki was determined as 20 nM.
On the same count and under the same terms, under `CCCC(CCC)N1CCn2c(=O)n(-c3ccc(C(C)C)cc3Br)c3nc(C)cc1c32` stands 1.1 nM; under `CCCC(CCC)N1CCn2c(=O)n(-c3ccc(S(C)(=O)=O)cc3)c3nc(C)cc1c32`, 460 nM; under `CCCC(CCC)N1CCn2c(=O)n(-c3ccccc3OC)c3nc(C)cc1c32`, 44 nM.
Compound `CCCC(CCC)N1CCn2c(=O)n(-c3cccc(OC)c3)c3nc(C)cc1c32` displayed an inhibitory constant (Ki) in series [1] of 130 nM.
Consider `CCC(CC)N1CCn2c(=O)n(-c3ccc(C(F)(F)F)cc3)c3nc(C)cc1c32`, for which the affinity in [1], expressed as Ki, was 170 nM.
The compound `CCC(CC)N1CCn2c(=O)n(-c3ccc(OC)cc3)c3nc(C)cc1c32` registered a Ki in series [1] of 8 nM.
Same read-out and setting: then `CCCC(CCC)N1CCn2c(=O)n(-c3ccc(OC)nc3)c3nc(C)cc1c32`, with 60 nM; and `CCCC(CCC)N1CCn2c(=O)n(-c3ccc(OCC)cc3)c3nc(C)cc1c32`, with 140 nM; and `CCCC(CCC)N1CCn2c(=O)n(-c3ccc(Cl)cc3)c3nc(C)cc1c32`, with 12 nM.
In series [1], `CCCCN1CCn2c(=O)n(-c3ccc(OC)cc3)c3nc(C)cc1c32` came in with a Ki of 8800 nM.
In the case of `COc1ccc(-n2c(=O)n3c4c(cc(C)nc42)N(C(C)C)CC3)cc1`, the Ki in series [1] was greater than 10000 nM.
Take `CCCC(CCC)N1CCn2c(=O)n(-c3ccc(Cl)cn3)c3nc(C)cc1c32`: the Ki in [1] is 23 nM.
With `CCC(CC)N1CCn2c(=O)n(-c3ccc(Cl)cc3)c3nc(C)cc1c32`, the inhibitory constant (Ki) in [1] is 58 nM.
With `COCC(COC)Nc1nc(C)nc2c(-c3ccc(Cl)cc3Cl)c(C)nn12`, the half-life in series [9] is 960 min. Further, the Vd in series [6] worked out at 22 L/kg.
Compound `CCCCN(CC)c1nc(C)nc2c1c(C)cn2-c1c(C)cc(C)cc1C` [CP-154526] registered a T1/2 in series [9] of 51 h. The compound also came in with a Vd in [6] of 105 L/kg.
